Source: article PMC2246419 (EMBO Reports, 2008)

Experiments:
[1] = tested on: ecotropic MLV retrovirus; experiment: Viral production assay; type: cell-based, human; settings: 800 nM, TEFLY Mo producer cells
[2] = tested on: NIH3T3 cells; experiment: In vivo measurement of phosphoinositide levels in 32P-labelled cells; type: cell-based, mouse; settings: 800 nM
[3] = target: p110α (Bos taurus, UniProt P32871); experiment: In vitro lipid kinase assay, GST-p110α; type: biochemical
[4] = target: T1, type IIγ PtdInsP kinase (Homo sapiens, UniProt Q8TBX8); experiment: In vitro lipid kinase assay, type IIγ PtdInsP kinase; type: biochemical; settings: even at 10 μM; data not shown
T1 sequence (Q8TBX8 1-421): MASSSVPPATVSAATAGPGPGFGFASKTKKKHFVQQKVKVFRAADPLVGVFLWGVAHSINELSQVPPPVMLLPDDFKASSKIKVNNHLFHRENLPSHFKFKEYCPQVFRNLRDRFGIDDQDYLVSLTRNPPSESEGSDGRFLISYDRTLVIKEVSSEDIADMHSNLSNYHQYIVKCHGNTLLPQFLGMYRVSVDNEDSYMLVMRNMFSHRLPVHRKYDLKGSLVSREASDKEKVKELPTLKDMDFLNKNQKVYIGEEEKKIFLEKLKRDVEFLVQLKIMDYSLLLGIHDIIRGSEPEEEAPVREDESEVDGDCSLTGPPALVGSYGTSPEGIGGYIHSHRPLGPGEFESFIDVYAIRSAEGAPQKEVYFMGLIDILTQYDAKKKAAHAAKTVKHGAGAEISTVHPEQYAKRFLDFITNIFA

[5] = tested on: NIH3T3 cells; experiment: Cell division and growth curves; type: cell-based, mouse; settings: 800 nM
[6] = tested on: PKB Ser 473 phosphorylation in NIH3T3 cells; experiment: Western blot of serum-stimulated PKB Ser 473 phosphorylation; type: cell-based, mouse
[7] = tested on: NIH3T3 cells; experiment: Lysotracker staining of swollen vesicles; type: cell-based, mouse; settings: 800 nM 3 h, Lysotracker Red DND-99
Outline: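 NIH3T3 cells were exposed to test compound at 800 nM for 3 h. Lysotracker Red DND-99 (100 nM) was added to the medium for the final 0.5 h, and the acidotropic dye was imaged in the enlarged vesicles.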

[8] = tested on: type Iα PtdInsP kinase; experiment: In vitro lipid kinase assay, type Iα PtdInsP kinase; type: biochemical, mouse

Chain of p110α (P32871 whole entry): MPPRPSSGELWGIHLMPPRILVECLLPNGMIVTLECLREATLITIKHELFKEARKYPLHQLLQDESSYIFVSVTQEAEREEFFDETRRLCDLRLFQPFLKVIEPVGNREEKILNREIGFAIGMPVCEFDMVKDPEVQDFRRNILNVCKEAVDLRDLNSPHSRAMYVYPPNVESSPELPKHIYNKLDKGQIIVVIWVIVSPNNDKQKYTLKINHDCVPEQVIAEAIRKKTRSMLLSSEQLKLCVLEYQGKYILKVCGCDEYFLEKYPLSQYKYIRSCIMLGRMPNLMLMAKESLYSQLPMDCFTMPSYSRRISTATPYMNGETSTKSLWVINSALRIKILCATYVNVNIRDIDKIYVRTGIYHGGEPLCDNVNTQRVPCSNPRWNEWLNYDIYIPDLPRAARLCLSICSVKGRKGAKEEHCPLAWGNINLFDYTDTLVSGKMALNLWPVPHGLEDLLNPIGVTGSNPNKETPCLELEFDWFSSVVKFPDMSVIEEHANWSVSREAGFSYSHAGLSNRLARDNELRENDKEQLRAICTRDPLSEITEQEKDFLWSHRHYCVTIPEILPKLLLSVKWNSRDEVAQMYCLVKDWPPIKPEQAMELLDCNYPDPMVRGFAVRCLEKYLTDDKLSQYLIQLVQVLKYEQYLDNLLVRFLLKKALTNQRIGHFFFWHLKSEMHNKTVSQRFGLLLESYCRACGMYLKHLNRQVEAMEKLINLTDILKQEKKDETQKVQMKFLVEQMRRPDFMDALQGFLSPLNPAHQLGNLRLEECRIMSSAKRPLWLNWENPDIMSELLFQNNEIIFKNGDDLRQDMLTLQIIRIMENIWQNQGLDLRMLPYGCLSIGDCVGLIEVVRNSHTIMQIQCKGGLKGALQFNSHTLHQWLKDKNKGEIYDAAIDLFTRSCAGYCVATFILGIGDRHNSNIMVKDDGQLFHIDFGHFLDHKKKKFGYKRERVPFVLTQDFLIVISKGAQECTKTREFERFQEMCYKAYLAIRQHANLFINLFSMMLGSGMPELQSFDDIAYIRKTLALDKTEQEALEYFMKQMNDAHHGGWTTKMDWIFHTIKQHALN

Row | IC50 ([3]; p110α IC50, 50 μM ATP, 100 μM PtdIns substrate) [µM] | p110α IC50 fold higher than for PIKfyve ([3]; same assay conditions) [fold] | Inhibition of type IIγ PtdInsP kinase [4] | type Iα PtdInsP kinase IC50 fold greater than against PIKfyve [8] | IC50 ([8]; read-out: type Iα PtdInsP kinase IC50, mouse enzyme, data not shown) [µM] | Compound | Reduction of virus released into the medium [1] [%] | Decrease of PtdIns(3,5)P2 production [2] [%] | Decrease of PtdIns(4,5)P2 [2] | Effect on all other phosphoinositides identified [2] | Effect on cell division [5] | Effect on PKB Ser 473 phosphorylation ([6]; 800 nM) | Acidification of swollen vesicles [7] | Effect on serum-stimulated phosphorylation of PKB ([6]; increasing concentrations)
1 | 3 | ~100 | did not inhibit | around 100 fold | > 2 | Nc1ccc(C(=O)Nc2cccc(-c3nc(N4CCOCC4)c4oc5ncccc5c4n3)c2)cn1 [YM201636] | 80 | 80 | around 20% | remained largely unaltered | does not inhibit cell division | no influence | poorly acidified | –
2 | – | – | – | – | – | Oc1cccc(-c2nc(N3CCOCC3)c3oc4ncccc4c3n2)c1 [YM211103] | – | – | – | – | – | – | – | decreased
